Each block holds one compound with its values, some of them ahead of it.
How the values were obtained:
[1] = test system: Splenocyte; assay: Induction of IFN in C3H/HeJ mouse splenocytes at 100 nM; assay type: functional
How it was run: (§1)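 Mouse splenocytes are suspended at 2 × 10⁶ cells/mL in MEM with 5% fetal calf serum, penicillin and streptomycin. They are mixed 1:1 with compound (DMSO stock diluted 500-fold in medium) and cultured 18 h at 37 °C in 5% CO₂. Supernatants are filter-sterilized and stored at -80 °C. IFN (IU/mL) is measured by L929/vesicular stomatitis virus bioassay.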

[2] = test system: Mus musculus; assay: Induction of IFN in BALB/c mice at 0.3 mg/kg, po; assay type: functional
[3] = test system: Splenocyte; assay: Induction of IFN in C3H/HeJ mouse splenocytes at 30 nM; assay type: functional; how it was run: as §1
[4] = test system: Mus musculus; assay: Induction of IFN in BALB/c mice at 0.1 mg/kg, po; assay type: functional
[5] = test system: Splenocyte; assay: Induction of IFN in C3H/HeJ mouse splenocytes at 3 nM; assay type: functional; how it was run: as §1
[6] = test system: Splenocyte; assay: Induction of IFN in C3H/HeJ mouse splenocytes at 10 nM; assay type: functional; how it was run: as §1
[7] = test system: Splenocyte; assay: Induction of IFN in C3H/HeJ mouse splenocytes at 1 nM; assay type: functional; how it was run: as §1
[8] = test system: Mustela putorius furo; assay: Emetic activities in ferret at 0.3 mg/kg, po; assay type: organism-based; set-up: dose 0.3 mg/kg, route oral; details: in vivo
How it was run: (§2)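 Oral dosing of male ferrets (4 months old) with compound in 0.5% sodium carboxymethyl cellulose vehicle; doses 0.3-30 mg/kg, 5 animals per group. Animals housed singly, video-recorded continuously for 6 h. Tapes scored afterwards for presence or absence of vomiting; reported as number vomiting per group.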

[9] = test system: Cynomolgus monkey; assay: Induction of IFN in cynomolgus monkey at 1 mg/kg, po; assay type: functional, Macaca fascicularis
[10] = test system: Mustela putorius furo; assay: Emetic activities in ferret at 3 mg/kg, po; assay type: organism-based; set-up: dose 3 mg/kg, route oral; details: in vivo; how it was run: as §2
[11] = test system: Cynomolgus monkey; assay: Induction of IFN in cynomolgus monkey at 0.3 mg/kg, po; assay type: functional, Macaca fascicularis
[12] = Cmax in ferret at 3 mg/kg, po; assay type: ADME, organism-based, Mustela putorius furo; set-up: dose 3 mg/kg, route oral; details: in vivo
How it was run: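 Male ferrets, 4 months old, dosed orally with compound suspended in 0.5% sodium carboxymethyl cellulose. Blood (0.5 mL) drawn from jugular vein; serum separated at 1630g, 10 min, 4 °C, stored at -20 °C. Compound concentration measured by HPLC; maximum concentration reported in ng/mL.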

[13] = test system: Cynomolgus monkey; assay: Induction of IFN in cynomolgus monkey at 0.1 mg/kg, po; assay type: functional, Macaca fascicularis

SMILES: CCCCNc1nc(N)c2nc(O)n(Cc3ccccc3)c2n1
Activity [1]: 3.4 IU/ml
Activity [2]: 465 IU/ml
Activity [3]: <0.5 IU/ml
Activity [4]: 113 IU/ml

SMILES: CCCCNc1nc(N)c2nc(O)n(Cc3cccnc3C)c2n1
Activity [1]: 3 IU/ml
Activity [5]: <0.5 IU/ml
Activity [6]: 12.8 IU/ml
Activity [3]: 8.3 IU/ml

SMILES: CCCCNc1nc(N)c2nc(O)n(Cc3ccc([N+](=O)[O-])cc3)c2n1
Activity [1]: 2 IU/ml
Activity [2]: 444 IU/ml
Activity [5]: <0.5 IU/ml
Activity [6]: 11.6 IU/ml
Activity [3]: 4.5 IU/ml
Activity [4]: 61 IU/ml

SMILES: CCCCNc1nc(N)c2nc(O)n(Cc3ccc(OCc4ccccc4)cc3)c2n1
Activity [1]: 10.6 IU/ml
Activity [3]: <0.5 IU/ml

SMILES: CCCCNc1nc(N)c2nc(O)n(CC3CCCCC3)c2n1
Activity [1]: 3.7 IU/ml
Activity [6]: <0.5 IU/ml
Activity [3]: 1.7 IU/ml

SMILES: CCCCNc1nc(N)c2nc(O)n(Cc3ccc(CCCC)cc3)c2n1
Activity [1]: 11 IU/ml
Activity [2]: <5 IU/ml
Activity [3]: <0.5 IU/ml

SMILES: Nc1nc(NCc2ccncc2)nc2c1nc(O)n2Cc1ccc(F)cc1
Activity [1]: 5.2 IU/ml
Activity [2]: 492 IU/ml
Activity [5]: <0.5 IU/ml
Activity [6]: 11.1 IU/ml
Activity [4]: 19 IU/ml

SMILES: CCCCNc1nc(N)c2nc(O)n(Cc3cccc(Cl)c3)c2n1
Activity [1]: 4.4 IU/ml
Activity [6]: <0.5 IU/ml
Activity [3]: 2.8 IU/ml

SMILES: COCCNc1nc(N)c2nc(O)n(Cc3ccc(F)cc3)c2n1
Activity [1]: 8.3 IU/ml
Activity [2]: 521 IU/ml
Activity [6]: <0.5 IU/ml
Activity [3]: 4.8 IU/ml
Activity [4]: 54 IU/ml

SMILES: CCCCNc1nc(N)c2nc(O)n(CCc3ccccc3)c2n1
Activity [1]: <0.5 IU/ml

SMILES: CCCCNc1nc(N)c2nc(O)n(Cc3ccccc3Cl)c2n1
Activity [1]: 4.5 IU/ml
Activity [6]: <0.5 IU/ml
Activity [3]: 2 IU/ml

SMILES: CCCCNc1nc(N)c2nc(O)n(Cc3ccccn3)c2n1
Activity [1]: 9.1 IU/ml
Activity [2]: <5 IU/ml
Activity [6]: <0.5 IU/ml
Activity [3]: 7.4 IU/ml

SMILES: CCCCNc1nc(N)c2nc(O)n(CC(C)C)c2n1
Activity [1]: 4.1 IU/ml
Activity [3]: <0.5 IU/ml

SMILES: CCCCNc1nc(N)c2nc(O)n(Cc3ccc(C)nc3Cl)c2n1
Activity [1]: 3.4 IU/ml
Activity [5]: <0.5 IU/ml
Activity [6]: 8.4 IU/ml
Activity [4]: <5 IU/ml

SMILES: CCCCNc1nc(N)c2nc(O)n(CC(C)(C)O)c2n1
Activity [1]: 0.6 IU/ml
Activity [2]: <5 IU/ml
Activity [3]: <0.5 IU/ml

SMILES: CCCCNc1nc(N)c2nc(O)n(Cc3ccc(C(F)(F)F)cc3)c2n1
Activity [1]: 15.2 IU/ml
Activity [2]: 276 IU/ml
Activity [5]: <0.5 IU/ml
Activity [6]: 2.9 IU/ml
Activity [3]: 10.7 IU/ml
Activity [4]: 8 IU/ml

SMILES: CCCCNc1nc(N)c2nc(O)n(Cc3cccc4ccccc34)c2n1
Activity [1]: 15.4 IU/ml
Activity [2]: 39 IU/ml
Activity [5]: <0.5 IU/ml
Activity [6]: 2.2 IU/ml
Activity [3]: 34 IU/ml
Activity [4]: <5 IU/ml

SMILES: CCCCNc1nc(N)c2nc(O)n(Cc3ccc(N(C)C)nc3)c2n1
Activity [1]: 2.7 IU/ml
Activity [7]: <0.5 IU/ml
Activity [5]: 4.9 IU/ml
Activity [6]: 9.4 IU/ml
Activity [3]: 5.1 IU/ml
Activity [4]: <5 IU/ml

SMILES: CCCCNc1nc(N)c2nc(O)n(Cc3ccc4ccccc4c3)c2n1
Activity [1]: 17.4 IU/ml
Activity [2]: <5 IU/ml
Activity [6]: <0.5 IU/ml
Activity [3]: 7.1 IU/ml

SMILES: CCCCNc1nc(N)c2nc(O)n(Cc3ccc(Cl)c(Cl)c3)c2n1
Activity [1]: 10 IU/ml
Activity [2]: 136 IU/ml
Activity [5]: <0.5 IU/ml
Activity [6]: 0.8 IU/ml
Activity [4]: <5 IU/ml

SMILES: CCCCNc1nc(N)c2nc(O)n(Cc3ccc(F)c(F)c3)c2n1
Activity [1]: 7.1 IU/ml
Activity [2]: 338 IU/ml
Activity [5]: <0.5 IU/ml
Activity [6]: 6.4 IU/ml
Activity [3]: 14.7 IU/ml
Activity [4]: 35 IU/ml

SMILES: CCCCNc1nc(N)c2nc(O)n(Cc3ccc(F)cc3)c2n1
Activity [1]: 4.2 IU/ml
Activity [2]: 313 IU/ml
Activity [5]: <0.5 IU/ml
Activity [6]: 12.8 IU/ml
Activity [4]: 139 IU/ml

SMILES: CCCCNc1nc(N)c2nc(O)n(Cc3ccc(O)cc3)c2n1
Activity [1]: 3.1 IU/ml
Activity [2]: 20 IU/ml
Activity [5]: <0.5 IU/ml
Activity [6]: 12.4 IU/ml

SMILES: CCCCNc1nc(N)c2nc(O)n(Cc3cncc(C)c3)c2n1
Activity [1]: 4.6 IU/ml
Activity [7]: <0.5 IU/ml
Activity [5]: 1.9 IU/ml
Activity [6]: 2.4 IU/ml
Activity [3]: 2.1 IU/ml

SMILES: COCCNc1nc(N)c2nc(O)n(Cc3ccccc3)c2n1
Activity [1]: 7.1 IU/ml
Activity [2]: 639 IU/ml
Activity [3]: <0.5 IU/ml
Activity [4]: 44 IU/ml

SMILES: CCCCNc1nc(N)c2nc(O)n(Cc3cnccc3Cl)c2n1
Activity [1]: 4.2 IU/ml
Activity [3]: <0.5 IU/ml

SMILES: Nc1nc(NCc2ccncc2)nc2c1nc(O)n2Cc1ccccc1
Activity [1]: 9.1 IU/ml
Activity [2]: 73 IU/ml
Activity [5]: <0.5 IU/ml
Activity [6]: 2.2 IU/ml
Activity [3]: 3.9 IU/ml
Activity [4]: <5 IU/ml

SMILES: CCCCNc1nc(N)c2nc(O)n(Cc3ccncc3)c2n1
Activity [1]: 4.3 IU/ml
Activity [5]: <0.5 IU/ml
Activity [6]: 4.2 IU/ml
Activity [3]: 11.9 IU/ml
Activity [4]: 21 IU/ml

SMILES: CCCCNc1nc(N)c2nc(O)n(Cc3cnccn3)c2n1
Activity [1]: 4.2 IU/ml
Activity [6]: <0.5 IU/ml
Activity [3]: 2.9 IU/ml

SMILES: CCCCNc1nc(N)c2nc(O)n(Cc3ccc(-c4ccccc4)cc3)c2n1
Activity [1]: 3.4 IU/ml
Activity [3]: 0.5 IU/ml

SMILES: Nc1nc(NCc2ccccc2)nc2c1nc(O)n2Cc1ccccc1
Activity [1]: 80.4 IU/ml
Activity [2]: 398 IU/ml
Activity [5]: <0.5 IU/ml
Activity [6]: 44.4 IU/ml
Activity [4]: 203 IU/ml

SMILES: CCCCNc1nc(N)c2nc(O)n(Cc3cccc(C)c3)c2n1
Activity [1]: 5.5 IU/ml
Activity [6]: <0.5 IU/ml
Activity [3]: 3 IU/ml

SMILES: CCCCNc1nc(N)c2nc(O)n(Cc3cccnc3Cl)c2n1
Activity [1]: 5 IU/ml
Activity [2]: 94 IU/ml
Activity [5]: <0.5 IU/ml
Activity [6]: 3.7 IU/ml
Activity [3]: 16.3 IU/ml
Activity [4]: <5 IU/ml

SMILES: CCCCNc1nc(N)c2nc(O)n(Cc3ccc(C(C)(C)C)cc3)c2n1
Activity [1]: 13 IU/ml
Activity [2]: <5 IU/ml
Activity [6]: <0.5 IU/ml
Activity [3]: 4.4 IU/ml

SMILES: CCCCNc1nc(N)c2nc(O)n(Cc3ccccc3C)c2n1
Activity [1]: 3.6 IU/ml
Activity [6]: <0.5 IU/ml
Activity [3]: 3 IU/ml

SMILES: CCCCNc1nc(N)c2nc(O)n(Cc3ccc(Cl)s3)c2n1
Activity [1]: 7.2 IU/ml
Activity [2]: 484 IU/ml
Activity [5]: <0.5 IU/ml
Activity [6]: 8.9 IU/ml
Activity [3]: 11.3 IU/ml
Activity [4]: 34 IU/ml

SMILES: CCCCNc1nc(N)c2nc(O)n(Cc3ccc(Cl)nc3Cl)c2n1
Activity [1]: 5.7 IU/ml
Activity [6]: <0.5 IU/ml
Activity [3]: 14.6 IU/ml
Activity [4]: 42 IU/ml

SMILES: CCCCNc1nc(N)c2nc(O)n(Cc3cccnc3)c2n1
Activity [1]: 8.1 IU/ml
Activity [7]: <0.5 IU/ml
Activity [2]: 327 IU/ml
Activity [5]: 1.6 IU/ml
Activity [6]: 32.5 IU/ml
Activity [3]: 16.6 IU/ml
Activity [4]: 76 IU/ml

SMILES: Nc1nc(NCc2ccccc2)nc2c1nc(O)n2Cc1ccc(F)cc1
Activity [1]: 4.5 IU/ml
Activity [2]: <5 IU/ml
Activity [3]: <0.5 IU/ml

SMILES: CCCCNc1nc(N)c2nc(O)n(Cc3ccc(C)cc3)c2n1
Activity [1]: 2 IU/ml
Activity [2]: 356 IU/ml
Activity [5]: <0.5 IU/ml
Activity [6]: 9.2 IU/ml
Activity [3]: 6.2 IU/ml
Activity [4]: 28 IU/ml

SMILES: CCCCNc1nc(N)c2nc(O)n(Cc3ccc(Cl)cc3)c2n1
Activity [1]: 7.4 IU/ml
Activity [2]: 219 IU/ml
Activity [5]: <0.5 IU/ml
Activity [6]: 8.5 IU/ml
Activity [3]: 8.2 IU/ml
Activity [4]: 7 IU/ml

SMILES: CCCCNc1nc(N)c2nc(O)n(Cc3ccc(OC)cc3)c2n1
Activity [1]: 2 IU/ml
Activity [2]: 933 IU/ml
Activity [5]: <0.5 IU/ml
Activity [6]: 6.5 IU/ml
Activity [3]: 4.7 IU/ml
Activity [4]: 73 IU/ml

Cmax [12]: 1180 ng/mL
SMILES: CCOCc1nc2c(N)nc3ccccc3c2n1CC(C)(C)O [RESIQUIMOD]
Activity [1]: 4 IU/ml
Activity [8]: Active
Activity [9]: 44037 IU/ml
Activity [7]: <0.5 IU/ml
Activity [10]: Active
Activity [11]: 13 IU/ml
Activity [13]: 7 IU/ml
Activity [2]: 1714 IU/ml
Activity [5]: 2.8 IU/ml
Activity [6]: 11 IU/ml
Activity [3]: 7 IU/ml
Activity [4]: 1176 IU/ml
